Data set [1] addresses T1, Nuclear receptor subfamily 1 group I member 3 (Homo sapiens, UniProt Q14994).
T1 sequence (Q14994 whole entry): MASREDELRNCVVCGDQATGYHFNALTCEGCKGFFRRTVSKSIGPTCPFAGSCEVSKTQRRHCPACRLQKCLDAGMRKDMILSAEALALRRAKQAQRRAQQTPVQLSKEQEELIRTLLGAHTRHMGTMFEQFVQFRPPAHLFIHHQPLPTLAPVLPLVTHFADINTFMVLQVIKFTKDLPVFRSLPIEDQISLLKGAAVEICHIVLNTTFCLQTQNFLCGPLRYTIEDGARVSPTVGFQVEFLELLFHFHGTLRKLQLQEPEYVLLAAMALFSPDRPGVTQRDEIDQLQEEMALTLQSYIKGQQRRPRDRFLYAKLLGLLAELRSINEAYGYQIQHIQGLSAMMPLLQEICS
Put plainly: Agonist activity at CAR expressed in human HepG2 cells at 1 to 20 uM after 48 hrs by p(ER6)3-luciferase reporter gene assay. The data set is classed as cell-based. The following applies: hepg2, 48 h. The essentials: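 HepG2 cells transiently co-transfected with p(ER6)3-luc reporter, wild-type CAR expression vector and pRL-TK normalization plasmid; after 24 h stabilization, treated with compounds or vehicle (DMSO 0.1%, v/v) for 48 h. Firefly and Renilla luciferase read; fold change versus vehicle (set to 1), means ± SD of triplicates from a representative experiment.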

Data set [2] deals with T1, Nuclear receptor subfamily 1 group I member 3. Put plainly: Agonist activity at CAR expressed in human HepG2 cells after 24 hrs by CYP3A4-luciferase reporter gene assay. The data set is classed as cell-based. The following applies: hepg2, 24 h. The essentials: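 HepG2 cells co-transfected with CYP3A4-luc, wild-type CAR vector and pRL-TK; 24 h stabilization, then compound or DMSO (0.1%, v/v) for 24 h, with parallel androstenol (5 µM) treatment to suppress basal activity. Dual firefly/Renilla luciferase read; fold induction over vehicle (set to 1), means of three independent experiments.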

The target of data set [3] is T2, Vitamin D3 receptor (Homo sapiens) (UniProt P11473).
T2 sequence (whole entry): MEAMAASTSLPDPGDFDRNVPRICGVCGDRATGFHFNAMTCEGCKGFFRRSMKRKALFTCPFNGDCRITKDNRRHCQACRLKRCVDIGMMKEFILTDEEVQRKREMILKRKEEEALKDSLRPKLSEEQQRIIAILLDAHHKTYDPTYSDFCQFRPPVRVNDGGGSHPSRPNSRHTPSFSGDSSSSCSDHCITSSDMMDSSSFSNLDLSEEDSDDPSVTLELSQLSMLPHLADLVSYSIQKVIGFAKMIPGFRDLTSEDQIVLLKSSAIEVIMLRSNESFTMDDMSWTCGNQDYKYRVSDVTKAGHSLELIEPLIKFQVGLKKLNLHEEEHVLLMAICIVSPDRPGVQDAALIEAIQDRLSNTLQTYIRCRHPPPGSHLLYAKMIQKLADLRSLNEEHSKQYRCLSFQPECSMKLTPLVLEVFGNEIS
The experiment in a line: Agonist activity at VDR in human primary hepatocytes assessed as upregulation of CYP2C9 mRNA expression at 10 uM after 24 hrs by qRT-PCR method. The format is cell-based. The following applies: Hepatocyte.

For another data set, the target named is T3, AHR (Homo sapiens, UniProt P35869).
T3 sequence (P35869 whole entry): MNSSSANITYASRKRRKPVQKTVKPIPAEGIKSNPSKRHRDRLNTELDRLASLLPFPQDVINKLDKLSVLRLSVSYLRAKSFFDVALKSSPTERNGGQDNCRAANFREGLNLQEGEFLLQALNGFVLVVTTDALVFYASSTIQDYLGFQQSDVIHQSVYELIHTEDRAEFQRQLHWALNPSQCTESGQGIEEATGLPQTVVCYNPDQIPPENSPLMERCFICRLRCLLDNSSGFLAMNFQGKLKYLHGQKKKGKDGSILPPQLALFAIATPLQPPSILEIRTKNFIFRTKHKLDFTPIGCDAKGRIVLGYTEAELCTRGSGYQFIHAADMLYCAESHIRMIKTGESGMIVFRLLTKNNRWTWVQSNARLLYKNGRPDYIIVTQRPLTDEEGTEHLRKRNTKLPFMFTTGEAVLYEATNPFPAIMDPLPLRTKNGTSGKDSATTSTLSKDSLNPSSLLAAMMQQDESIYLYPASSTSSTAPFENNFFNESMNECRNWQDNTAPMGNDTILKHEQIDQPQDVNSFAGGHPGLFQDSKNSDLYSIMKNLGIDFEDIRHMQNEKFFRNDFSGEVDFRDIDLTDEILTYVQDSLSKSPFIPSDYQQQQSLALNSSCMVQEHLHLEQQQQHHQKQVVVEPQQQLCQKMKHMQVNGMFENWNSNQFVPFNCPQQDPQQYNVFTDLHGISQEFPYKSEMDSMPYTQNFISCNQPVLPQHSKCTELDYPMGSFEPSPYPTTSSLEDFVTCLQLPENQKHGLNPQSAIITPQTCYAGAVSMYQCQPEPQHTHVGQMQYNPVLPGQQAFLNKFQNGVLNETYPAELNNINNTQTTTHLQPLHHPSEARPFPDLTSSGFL
Put plainly: (§1) Agonist activity at AHR expressed in human HepG2 cells after 24 hrs by pXRE-luciferase reporter gene assay. The format is cell-based. The following applies: human, HepG2 cells expressing AHR; read-out: Imax.

For data set [4], the target named is T4, Aryl hydrocarbon receptor (Homo sapiens, UniProt P35869).
T4 sequence (P35869 whole entry): T3 sequence (P35869 whole entry)
Described as §1. The data set is classed as cell-based.

Data set [5] deals with T1, Nuclear receptor subfamily 1 group I member 3. The experiment in a line: Agonist activity at human GAL4-fused CAR LBD (108 to 348 residues) expressed in human HepG2 cells assessed as receptor binding to SRC1-VP16 fusion protein at 5 to 20 uM after 24 hrs by luciferase reporter gene assay. The format is cell-based. The following applies: hepg2, 24 h.
The target in data set [6] is T5, Nuclear receptor subfamily 1 group I member 2 (Homo sapiens, UniProt O75469).
T5 sequence (O75469 whole entry): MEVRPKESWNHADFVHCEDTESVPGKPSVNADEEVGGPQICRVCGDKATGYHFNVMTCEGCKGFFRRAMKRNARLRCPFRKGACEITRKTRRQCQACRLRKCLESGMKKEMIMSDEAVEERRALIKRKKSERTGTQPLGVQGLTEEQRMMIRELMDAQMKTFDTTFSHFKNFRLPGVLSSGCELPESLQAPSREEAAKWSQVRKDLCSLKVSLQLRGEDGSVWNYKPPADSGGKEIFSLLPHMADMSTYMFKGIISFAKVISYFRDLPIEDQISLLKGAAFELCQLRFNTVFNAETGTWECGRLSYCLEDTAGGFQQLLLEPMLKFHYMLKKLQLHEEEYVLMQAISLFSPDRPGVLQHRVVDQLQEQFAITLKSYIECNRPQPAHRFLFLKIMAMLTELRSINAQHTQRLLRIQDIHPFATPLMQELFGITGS
The experiment in a line: Agonist activity at PXR in human primary hepatocytes assessed as upregulation of UGT1A1 mRNA expression at 10 uM after 24 hrs by qRT-PCR method. The format is cell-based, Hepatocyte.

Active and inactive are the calls of the source. The calls are words filed in the database; no cut-off is given here.

Take `COc1cccc(-c2nc(OC)c3ccccc3n2)c1`: the Activity entry was “Active” in data set [1], “Dose-dependent effect” in data set [2], “Active” in data set [5] and “Active” in data set [6]. For the same molecule, in data set [3], the outcome was Active. In addition, on AHR, the Emax at 24 h turned out to be 290%. Besides, in data set [4], the EC50 worked out at 7300 nM.

In the case of `COc1cccc(-c2nc3ccccc3c(=S)[nH]2)c1`, the Activity result was “Active” in data set [1], “Dose-dependent effect” in data set [2], “Active” in data set [5] and “Active” in data set [6]. For the same molecule, in data set [3], the result was Active. Besides, the Emax at 24 h at AHR stood at 266%. The molecule also yielded an EC50 in data set [4] of 630 nM.

`COc1cccc(-c2nc(SC)c3ccccc3n2)c1`: the Activity result in data set [1] is “Active”; in data set [2], “Dose-dependent effect”; in data set [5], “Active”; in data set [6], “Active”. Further, in data set [3], the result was Active. In addition, the Emax at 24 h at AHR was found to be 219%. For the same molecule, the 50% effective concentration (EC50) in data set [4] stood at 2300 nM.
